What was measured:
[1] = Tmax in healthy human plasma at 1200 mg, po administered as single dose measured after 120 hrs; format: ADME, organism-based
How it was run: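 Fasted healthy adults (n = 6 per group) took one oral suspension dose. Plasma was sampled from predose through 0.25–120 h postdose and measured by validated LC-MS/MS (lower limit 1 ng/ml). Tmax was read directly from observed concentration–time data using actual sampling times and reported as median with range.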

Homo sapiens [2] = experiment: Renal clearance in healthy human assessed as cumulative amount excreted in urine at 800 mg, po administered as single dose measured after 48 hrs; format: ADME, organism-based; conditions: in vivo
How it was run: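 Healthy adults (6 per dose) received a single fasted oral suspension dose. Urine was collected predose and over 0–2, 2–4, 4–6, 6–8, 8–12, 12–24 and 24–48 h intervals, volumes were recorded, and aliquots were stored at −20°C. Samples were assayed by LC-MS/MS. Ae0-48 is the summed volume × concentration over all intervals; the mean was reported.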

[3] = Renal clearance in healthy human assessed as cumulative fraction excreted unchanged in urine at 200 mg, po administered as single dose measured after 48 hrs; format: ADME, organism-based; conditions: read-out: Fraction Recovered in urine
How it was run: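 After a single oral fasted suspension dose in healthy adults (6 per group), urine was collected in intervals to 48 h and measured by LC-MS/MS. fe0-48 = Ae0-48 (summed interval volume × concentration) / dose × 100%; the mean was reported.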

[4] = Renal clearance in healthy human at 800 mg, po administered as single dose measured after 48 hrs; format: ADME, organism-based, Kidney; conditions: in vivo, read-out: CL_renal (converted)
How it was run: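 Healthy adults (6 active per dose) got a single oral suspension dose after an 8-h fast, with food withheld 4 h. Urine over 0–48 h in intervals and serial EDTA plasma were assayed by validated LC-MS/MS, with plasma calibration from 1 to 1,000 ng/ml. CLR = Ae0-48 (urine volume × concentration summed) divided by plasma AUC0-48.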

Homo sapiens [5] = experiment: Toxicity in healthy human assessed as changes in vital signs at 100 to 1200 mg, po administered as single dose; format: organism-based; conditions: in vivo
How it was run: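 Vital signs were taken predose and during an in-house stay (48 h for groups 1–4, 120 h for the top dose). Outpatient visits at 72, 96 and 120 h followed a single fasted oral dose, in a double-blind, placebo-controlled design with 6 active and 2 placebo per group.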

CC[C@H]1OC(=O)[C@H](C)C(=O)[C@H](C)[C@@H](O[C@@H]2O[C@H](C)C[C@H](N(C)C)[C@H]2O)[C@@]2(C)C[C@@H](C)/C(=N\C(C)=O)[C@H](C)[C@@H](OC/C(=N\OCc3ccc(-n4cccn4)nc3)CO2)[C@]1(C)O [MODITHROMYCIN]
Tmax [1]: 5 h | Amount Recovered in urine (Homo sapiens [2]): 91.1 mg | dose excreted at 48 h [3]: 12.3% | CL renal at 48 h [4]: 57.5 mL/min | Activity (Homo sapiens [5]): Non-toxic
